Laboratory results published in ChEMBL document CHEMBL1681705, “Optimisation of ITK inhibitors through successive iterative design cycles” (Bioorg Med Chem Lett, 2011).

Tests used:
[1] = biological target: Mitogen-activated protein kinase 8 (Homo sapiens) (UniProt P45983); assay: Inhibition of JNK1a1 at 0.1 uM; values are per cent of control
[2] = biological target: LIM domain kinase 1 (Homo sapiens) (UniProt P53667); assay: Inhibition of LIMK1 at 0.1 uM; values are per cent of control
[3] = biological target: Proto-oncogene tyrosine-protein kinase receptor Ret (Homo sapiens) (UniProt P07949); assay: Inhibition of Ret at 1 uM; values are per cent of control
Chain of Proto-oncogene tyrosine-protein kinase receptor Ret (Homo sapiens) (P07949 whole entry): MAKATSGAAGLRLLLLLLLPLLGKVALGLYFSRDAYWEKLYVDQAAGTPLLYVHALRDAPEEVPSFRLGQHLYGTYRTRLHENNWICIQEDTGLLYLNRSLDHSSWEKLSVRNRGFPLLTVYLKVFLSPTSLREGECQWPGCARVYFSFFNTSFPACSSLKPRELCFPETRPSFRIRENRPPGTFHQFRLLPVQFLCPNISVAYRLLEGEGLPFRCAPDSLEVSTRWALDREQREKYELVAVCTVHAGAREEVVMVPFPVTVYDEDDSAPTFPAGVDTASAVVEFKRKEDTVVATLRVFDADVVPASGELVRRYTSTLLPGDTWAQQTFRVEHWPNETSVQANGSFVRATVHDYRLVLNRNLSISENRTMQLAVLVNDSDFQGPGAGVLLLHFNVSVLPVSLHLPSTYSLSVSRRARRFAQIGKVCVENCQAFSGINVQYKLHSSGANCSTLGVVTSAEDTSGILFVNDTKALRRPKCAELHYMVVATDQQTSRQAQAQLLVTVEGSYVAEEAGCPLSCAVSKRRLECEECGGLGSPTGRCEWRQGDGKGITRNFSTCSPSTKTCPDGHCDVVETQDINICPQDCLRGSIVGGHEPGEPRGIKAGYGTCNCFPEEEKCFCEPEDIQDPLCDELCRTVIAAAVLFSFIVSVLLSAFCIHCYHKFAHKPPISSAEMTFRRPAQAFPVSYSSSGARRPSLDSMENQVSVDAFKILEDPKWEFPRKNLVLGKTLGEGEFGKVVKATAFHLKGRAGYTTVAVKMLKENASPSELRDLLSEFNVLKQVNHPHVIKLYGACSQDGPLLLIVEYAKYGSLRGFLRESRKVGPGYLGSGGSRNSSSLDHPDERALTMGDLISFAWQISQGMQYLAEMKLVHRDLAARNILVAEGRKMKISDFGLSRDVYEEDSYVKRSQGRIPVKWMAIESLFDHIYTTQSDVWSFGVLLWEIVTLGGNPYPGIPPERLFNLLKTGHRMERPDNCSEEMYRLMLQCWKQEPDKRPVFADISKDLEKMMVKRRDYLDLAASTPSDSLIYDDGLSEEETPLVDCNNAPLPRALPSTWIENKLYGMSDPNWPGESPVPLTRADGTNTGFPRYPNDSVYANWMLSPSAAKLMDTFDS

[4] = biological target: Vascular endothelial growth factor receptor 2 (Homo sapiens) (UniProt P35968); assay: Inhibition of KDR at 1 uM; values are per cent of control
Chain of Vascular endothelial growth factor receptor 2 (Homo sapiens) (P35968 whole entry): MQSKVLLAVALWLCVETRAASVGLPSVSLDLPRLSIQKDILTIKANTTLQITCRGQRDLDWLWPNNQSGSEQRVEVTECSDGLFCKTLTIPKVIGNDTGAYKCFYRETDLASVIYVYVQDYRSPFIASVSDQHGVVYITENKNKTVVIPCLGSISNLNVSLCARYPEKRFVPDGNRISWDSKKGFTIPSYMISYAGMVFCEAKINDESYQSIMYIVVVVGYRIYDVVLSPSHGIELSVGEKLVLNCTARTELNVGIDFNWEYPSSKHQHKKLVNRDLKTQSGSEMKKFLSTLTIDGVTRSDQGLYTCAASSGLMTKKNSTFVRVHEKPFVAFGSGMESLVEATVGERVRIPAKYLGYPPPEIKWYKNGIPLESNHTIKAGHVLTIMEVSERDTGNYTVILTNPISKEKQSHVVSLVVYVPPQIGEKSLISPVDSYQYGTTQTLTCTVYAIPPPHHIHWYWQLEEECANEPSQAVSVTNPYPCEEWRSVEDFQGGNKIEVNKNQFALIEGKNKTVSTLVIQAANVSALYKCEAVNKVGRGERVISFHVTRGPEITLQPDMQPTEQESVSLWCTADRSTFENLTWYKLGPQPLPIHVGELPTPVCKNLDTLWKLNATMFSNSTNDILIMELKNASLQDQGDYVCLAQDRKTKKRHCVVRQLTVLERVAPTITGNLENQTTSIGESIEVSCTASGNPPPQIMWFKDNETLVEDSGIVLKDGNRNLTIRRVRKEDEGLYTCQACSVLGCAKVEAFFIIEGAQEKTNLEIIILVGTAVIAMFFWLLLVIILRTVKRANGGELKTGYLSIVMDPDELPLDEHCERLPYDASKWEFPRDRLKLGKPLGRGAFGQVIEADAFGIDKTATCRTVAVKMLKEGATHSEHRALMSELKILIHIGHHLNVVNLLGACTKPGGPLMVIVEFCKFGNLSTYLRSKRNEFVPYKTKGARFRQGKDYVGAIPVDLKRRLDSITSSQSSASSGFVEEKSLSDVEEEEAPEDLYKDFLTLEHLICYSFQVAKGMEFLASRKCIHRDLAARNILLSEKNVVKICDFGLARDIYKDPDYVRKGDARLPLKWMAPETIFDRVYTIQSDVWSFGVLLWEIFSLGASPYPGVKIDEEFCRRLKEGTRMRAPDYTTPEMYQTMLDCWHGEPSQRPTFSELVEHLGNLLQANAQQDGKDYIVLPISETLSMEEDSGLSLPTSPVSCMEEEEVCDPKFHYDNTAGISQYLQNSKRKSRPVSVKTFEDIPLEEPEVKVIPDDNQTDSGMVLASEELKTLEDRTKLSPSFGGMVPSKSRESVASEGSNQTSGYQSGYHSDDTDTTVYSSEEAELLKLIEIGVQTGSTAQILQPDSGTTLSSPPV

[5] = biological target: Ribosomal protein S6 kinase alpha-4 (Homo sapiens) (UniProt O75676); assay: Inhibition of MSK2 at 1 uM
Chain of Ribosomal protein S6 kinase alpha-4 (Homo sapiens) (O75676 whole entry, looked up): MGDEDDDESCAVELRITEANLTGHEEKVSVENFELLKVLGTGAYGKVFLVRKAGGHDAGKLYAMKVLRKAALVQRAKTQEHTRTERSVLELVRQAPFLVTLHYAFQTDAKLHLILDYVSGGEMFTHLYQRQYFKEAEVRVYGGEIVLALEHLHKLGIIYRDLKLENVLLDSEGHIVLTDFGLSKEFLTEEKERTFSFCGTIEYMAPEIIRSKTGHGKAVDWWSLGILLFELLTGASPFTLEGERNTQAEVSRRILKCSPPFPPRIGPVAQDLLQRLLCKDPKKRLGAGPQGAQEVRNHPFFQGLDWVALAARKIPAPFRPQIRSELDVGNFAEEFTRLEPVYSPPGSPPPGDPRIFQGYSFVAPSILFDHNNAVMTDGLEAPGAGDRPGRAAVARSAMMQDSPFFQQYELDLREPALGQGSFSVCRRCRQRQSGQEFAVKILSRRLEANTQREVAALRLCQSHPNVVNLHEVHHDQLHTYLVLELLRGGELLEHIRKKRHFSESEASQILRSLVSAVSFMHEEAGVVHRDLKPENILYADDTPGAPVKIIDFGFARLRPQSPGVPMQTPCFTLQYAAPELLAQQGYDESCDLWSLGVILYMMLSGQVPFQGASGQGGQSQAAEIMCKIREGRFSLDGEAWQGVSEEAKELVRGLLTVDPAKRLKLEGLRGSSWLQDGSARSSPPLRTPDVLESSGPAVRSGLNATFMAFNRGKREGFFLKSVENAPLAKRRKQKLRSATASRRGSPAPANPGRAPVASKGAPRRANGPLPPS
Method in brief: (§1)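 Single-point screen within a 108-kinase selectivity panel. Each kinase was tested with inhibitor at 0.1 and 1.0 micromolar, and activity was recorded as percent inhibition.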

[6] = biological target: BDNF/NT-3 growth factors receptor (Homo sapiens) (UniProt Q16620); assay: Inhibition of TrkB at 1 uM; values are per cent of control
[7] = biological target: Serine/threonine-protein kinase SIK1 (Homo sapiens) (UniProt P57059); assay: Inhibition of SIK at 0.1 uM; values are per cent of control
[8] = biological target: Tyrosine-protein kinase Lck (Homo sapiens) (UniProt P06239); assay: Inhibition of Lck at 1 uM
Chain of Tyrosine-protein kinase Lck (Homo sapiens) (P06239 2-509 limits assumed): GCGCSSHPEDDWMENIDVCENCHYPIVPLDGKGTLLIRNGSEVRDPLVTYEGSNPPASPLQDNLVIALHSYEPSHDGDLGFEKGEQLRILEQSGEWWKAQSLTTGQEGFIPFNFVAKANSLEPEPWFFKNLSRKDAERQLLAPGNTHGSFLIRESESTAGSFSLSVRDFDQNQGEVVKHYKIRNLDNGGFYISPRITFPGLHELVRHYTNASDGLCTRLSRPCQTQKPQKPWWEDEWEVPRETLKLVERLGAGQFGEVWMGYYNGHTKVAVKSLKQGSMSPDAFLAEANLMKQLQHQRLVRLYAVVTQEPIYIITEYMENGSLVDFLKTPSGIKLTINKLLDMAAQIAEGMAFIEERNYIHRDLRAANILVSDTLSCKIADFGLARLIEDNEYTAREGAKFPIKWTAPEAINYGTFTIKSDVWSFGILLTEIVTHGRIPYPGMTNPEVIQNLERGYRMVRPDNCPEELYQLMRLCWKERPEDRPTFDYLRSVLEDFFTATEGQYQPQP
Method in brief: as §1

[9] = biological target: T1, Dual specificity mitogen-activated protein kinase kinase 6 (Homo sapiens) (UniProt P52564); assay: Inhibition of MKK6 at 1 uM; values are per cent of control
T1 sequence (whole entry): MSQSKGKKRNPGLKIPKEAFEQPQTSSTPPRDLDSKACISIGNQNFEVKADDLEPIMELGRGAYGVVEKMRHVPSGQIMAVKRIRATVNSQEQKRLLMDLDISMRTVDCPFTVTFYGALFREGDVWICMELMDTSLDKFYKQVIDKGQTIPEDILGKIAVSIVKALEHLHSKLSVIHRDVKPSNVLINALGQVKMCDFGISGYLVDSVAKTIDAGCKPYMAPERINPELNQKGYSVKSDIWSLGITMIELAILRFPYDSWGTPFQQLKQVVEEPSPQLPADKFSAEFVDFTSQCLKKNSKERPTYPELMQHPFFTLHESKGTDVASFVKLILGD

[10] = biological target: Myosin light chain kinase, smooth muscle (Homo sapiens) (UniProt Q15746); assay: Inhibition of MLCK at 1 uM; values are per cent of control
[11] = biological target: Insulin-like growth factor 1 receptor (Homo sapiens) (UniProt P08069); assay: Inhibition of IGF1R at 0.1 uM; values are per cent of control
[12] = biological target: T2, Ephrin type-A receptor 8 (Homo sapiens) (UniProt P29322); assay: Inhibition of EphA8 at 0.1 uM; values are per cent of control
T2 sequence (whole entry): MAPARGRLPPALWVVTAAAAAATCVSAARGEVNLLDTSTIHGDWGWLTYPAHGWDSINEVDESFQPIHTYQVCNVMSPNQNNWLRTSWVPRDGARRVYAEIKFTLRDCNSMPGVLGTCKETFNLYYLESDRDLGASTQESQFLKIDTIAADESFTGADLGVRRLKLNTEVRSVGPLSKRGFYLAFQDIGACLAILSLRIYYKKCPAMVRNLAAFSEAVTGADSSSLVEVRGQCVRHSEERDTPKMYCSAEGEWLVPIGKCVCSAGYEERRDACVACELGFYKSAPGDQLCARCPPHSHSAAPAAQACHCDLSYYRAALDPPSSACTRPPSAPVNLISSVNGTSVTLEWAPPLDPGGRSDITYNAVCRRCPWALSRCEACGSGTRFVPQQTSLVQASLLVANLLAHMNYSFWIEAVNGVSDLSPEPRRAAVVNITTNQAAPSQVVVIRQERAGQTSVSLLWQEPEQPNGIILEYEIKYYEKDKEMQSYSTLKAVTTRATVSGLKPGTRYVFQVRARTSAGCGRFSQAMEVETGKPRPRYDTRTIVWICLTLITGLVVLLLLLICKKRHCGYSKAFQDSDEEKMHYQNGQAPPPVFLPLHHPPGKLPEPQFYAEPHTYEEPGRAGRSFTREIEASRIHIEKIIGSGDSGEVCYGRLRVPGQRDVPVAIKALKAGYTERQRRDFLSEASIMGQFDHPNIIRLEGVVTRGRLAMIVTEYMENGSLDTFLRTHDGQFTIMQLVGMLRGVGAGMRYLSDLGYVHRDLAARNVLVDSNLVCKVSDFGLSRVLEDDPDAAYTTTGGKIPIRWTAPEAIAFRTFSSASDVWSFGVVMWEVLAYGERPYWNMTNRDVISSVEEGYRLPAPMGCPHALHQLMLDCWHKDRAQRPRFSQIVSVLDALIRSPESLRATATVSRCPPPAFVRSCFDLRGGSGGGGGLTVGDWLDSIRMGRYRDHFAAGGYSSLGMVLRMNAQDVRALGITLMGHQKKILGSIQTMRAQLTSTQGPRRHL

[13] = biological target: CDK6/cyclin D3 (Homo sapiens) (UniProt P30281+Q00534); assay: Inhibition of CDK6/cyclin D3 at 1 uM; values are per cent of control
[14] = biological target: Serine/threonine-protein kinase PAK 2 (Homo sapiens) (UniProt Q13177); assay: Inhibition of PAK2 at 1 uM; values are per cent of control
Chain of Serine/threonine-protein kinase PAK 2 (Homo sapiens) (Q13177 whole entry): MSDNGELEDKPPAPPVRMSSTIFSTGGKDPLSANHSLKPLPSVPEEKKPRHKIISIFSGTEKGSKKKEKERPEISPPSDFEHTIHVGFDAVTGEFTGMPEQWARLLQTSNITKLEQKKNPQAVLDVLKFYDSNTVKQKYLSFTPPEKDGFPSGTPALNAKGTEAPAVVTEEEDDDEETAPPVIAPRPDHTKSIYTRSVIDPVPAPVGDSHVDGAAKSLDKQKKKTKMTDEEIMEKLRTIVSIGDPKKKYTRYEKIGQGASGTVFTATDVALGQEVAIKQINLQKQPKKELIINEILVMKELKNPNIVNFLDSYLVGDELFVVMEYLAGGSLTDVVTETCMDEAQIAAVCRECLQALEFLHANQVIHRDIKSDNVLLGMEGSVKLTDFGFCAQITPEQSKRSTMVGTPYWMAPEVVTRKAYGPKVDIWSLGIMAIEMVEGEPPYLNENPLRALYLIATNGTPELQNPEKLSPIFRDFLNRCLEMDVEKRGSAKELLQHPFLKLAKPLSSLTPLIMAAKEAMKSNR

[15] = Inhibition of MAPK2 at 1 uM; details: values are per cent of control
[16] = biological target: Serine/threonine-protein kinase pim-2 (Homo sapiens) (UniProt Q9P1W9); assay: Inhibition of Pim-2 at 1 uM; values are per cent of control
Chain of Serine/threonine-protein kinase pim-2 (Homo sapiens) (Q9P1W9 whole entry, looked up): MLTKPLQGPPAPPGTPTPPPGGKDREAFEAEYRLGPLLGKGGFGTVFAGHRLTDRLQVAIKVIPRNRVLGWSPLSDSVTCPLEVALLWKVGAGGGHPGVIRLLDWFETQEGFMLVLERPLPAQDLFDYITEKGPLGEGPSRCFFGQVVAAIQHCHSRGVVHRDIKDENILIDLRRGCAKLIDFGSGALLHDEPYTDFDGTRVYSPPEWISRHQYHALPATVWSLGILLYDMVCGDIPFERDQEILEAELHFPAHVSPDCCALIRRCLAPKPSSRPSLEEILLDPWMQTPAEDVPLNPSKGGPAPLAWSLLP

Chain of Mitogen-activated protein kinase 8 (Homo sapiens) (P45983 whole entry, the tested form may be a part): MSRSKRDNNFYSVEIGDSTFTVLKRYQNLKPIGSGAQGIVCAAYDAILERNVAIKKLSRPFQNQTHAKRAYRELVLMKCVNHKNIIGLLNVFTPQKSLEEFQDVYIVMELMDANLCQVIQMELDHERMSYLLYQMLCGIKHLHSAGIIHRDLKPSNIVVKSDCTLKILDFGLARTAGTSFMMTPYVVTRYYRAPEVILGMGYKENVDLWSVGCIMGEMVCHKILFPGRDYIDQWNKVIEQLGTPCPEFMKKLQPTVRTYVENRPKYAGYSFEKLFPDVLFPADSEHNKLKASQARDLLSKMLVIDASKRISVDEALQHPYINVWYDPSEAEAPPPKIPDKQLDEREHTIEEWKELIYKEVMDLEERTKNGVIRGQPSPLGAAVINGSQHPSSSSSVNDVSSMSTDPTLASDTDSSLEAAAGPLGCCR

Row | SMILES | residual activity [1] [%] | residual activity [2] [%] | residual activity [3] [%] | residual activity [4] [%] | inhibition [5] [%] | residual activity [6] [%] | residual activity [7] [%] | inhibition [8] [%] | residual activity [9] [%] | residual activity [10] [%] | residual activity [11] [%] | residual activity [12] [%] | residual activity [13] [%] | residual activity [14] [%] | residual activity [15] [%] | residual activity [16] [%]
1 | Cc1ccc2cc(-c3n[nH]c4ccc(NC5CCNC5)cc34)[nH]c2c1 (configuration not stated) | 101 | 37 | 3 | 5 | 2 | 1 | 18 | 0 | 15 | 44 | 98 | 97 | 33 | 38 | 64 | 105
2 | Cc1ccc2cc(-c3n[nH]c4ccc(NC5CCN(Cc6ccccc6)CC5)cc34)[nH]c2c1 | 83 | 98 | -2 | 21 | 91 | 0 | 43 | 9 | 85 | 63 | 52 | 92 | 46 | 72 | 84 | 101
